Screening data: PubChem, several laboratories
PHOSPHO1 inh = PHOSPHO1 (human) inhibition | Q8TCT1 | recombinant PHOSPHO1, absorbance phosphatase assay | inhibition, % at 13.3 µM | actives 1.1% (n = 290,000) | AID 1565; in the data active = inhibition above about 60%
RGS4 pot = potentiators or activators of RGS4; HEK293 M3R/inducible RGS4, carbachol calcium flux Fluo4; active compounds read low; B-score at 10 µM; actives 0.92% (n = 310,000); AID 463111;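 active = B-score of the integrated calcium signal more than 4 SD below the library mean, with starting fluorescence not abnormally high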;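 note: negative B-score means reduced calcium response which marks RGS4 activation or potentiation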
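Also added: carbachol at ECmax as muscarinic agonist stimulus; Assay system: HEK293 cells with stable M3R and inducible RGS4; Timing: overnight RGS4 induction, 30 min dye load 37 °C, 20 min compound RT; Measured by: Fluo4-AM (2 µM) calcium-flux fluorescence, kinetic read.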
MrgX1 PAM = allosterically activates human MrgX1 receptor signaling | Q96LB2 | MrgX1-HEK293, Fluo-4 calcium flux, FDSS; active compounds read high | B-score at 10 µM | actives 0.63% (n = 310,000) | AID 588675;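 active = plate-corrected calcium response at least 3 library SD above typical, normal starting fluorescence, not activating the receptor alone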;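 note: compound read alongside a low EC10 to EC30 dose of BAM8-22 agonist; peak minus trough fluorescence over baseline measured at the second addition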
Target sequence (Q96LB2 whole entry, looked up): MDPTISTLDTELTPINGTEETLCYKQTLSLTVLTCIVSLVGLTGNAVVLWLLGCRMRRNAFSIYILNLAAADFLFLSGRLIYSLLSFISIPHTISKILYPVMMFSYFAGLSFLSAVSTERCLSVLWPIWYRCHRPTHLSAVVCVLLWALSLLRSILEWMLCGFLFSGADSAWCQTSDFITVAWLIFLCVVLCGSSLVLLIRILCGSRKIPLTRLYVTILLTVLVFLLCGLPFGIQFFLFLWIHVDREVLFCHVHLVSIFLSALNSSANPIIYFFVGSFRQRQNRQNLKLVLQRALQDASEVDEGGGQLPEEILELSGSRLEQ
MrgX1 agonist = human MrgX1 receptor agonism, primary screen; actives 0.44% (n = 310,000); Q96LB2; MrgX1-HEK293 cells, Fluo-4 calcium fluorescence, agonist mode; active compounds read high; B-score at 10 µM;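 active = calcium response B-score plate-corrected fluorescence ratio at least 3 library SD, with starting fluorescence B-score inside 5 SD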
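times = overnight plating, then 30 min 37 °C plus 30 min room-temperature dye loading | assay system = stable human MrgX1 HEK293 cell line | input = fifteen thousand cells per well | signal = kinetic calcium dye fluorescence, Fluo-4 NW | dosing = compound delivered in addition one of three | read-out = B-scored fluorescence response ratio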
MrgX1 antag = human MrgX1 receptor antagonism, primary screen. B-score at 10 µM. actives 1.3% (n = 310,000). Q96LB2. AID 588676. MRGX1-HEK293 calcium flux, Fluo-4, BAM8-22 antagonism; active compounds read low;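 active = calcium-response B-score plate-corrected more than 3 library SD below zero, starting fluorescence within 5 deviations, no agonist response on first addition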;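 note: peak minus trough fluorescence over baseline after final BAM8-22 challenge near maximal dose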
RGS4 block = human RGS4 inhibition; P49798; HEK293 M3R/RGS4 inducible, Fluo-4 calcium flux; active compounds read high; triggered by carbachol at its EC20; B-score at 10 µM; actives 0.45% (n = 310,000); AID 463165;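 active = B-score, a plate-corrected calcium signal, over three deviations above library mean, with baseline fluorescence within five deviations of library mean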;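 note: RGS4 expression induced by doxycycline in cells with stable M3 receptor; B-score is computed from the integrated fluorescence ratio over baseline after carbachol; higher B-score means a larger calcium signal and so more RGS4 inhibition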
Target sequence (P49798 whole entry, looked up): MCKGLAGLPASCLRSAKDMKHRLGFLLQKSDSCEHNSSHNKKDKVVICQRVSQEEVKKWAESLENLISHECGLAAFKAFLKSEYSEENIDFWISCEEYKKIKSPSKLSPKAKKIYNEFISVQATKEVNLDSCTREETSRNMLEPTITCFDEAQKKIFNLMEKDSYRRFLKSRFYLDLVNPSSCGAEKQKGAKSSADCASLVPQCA
RGS4 inh valid = RGS4 inhibitor validation. AID 492999. shares compounds with RGS4 block. actives 65% (n = 1,700). HEK293 M3R/RGS4, carbachol calcium Fluo-4 fluorescence; carbachol added at its EC20; 0 = buffer wells, 100 = carbachol control. calcium response, % at 10 µM;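 active = duplicate-averaged calcium response above the buffer-only control mean plus 5 SD of those controls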;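 note: integrated fluorescence ratio F max minus min over baseline F0; higher response in RGS4-induced cells means RGS4 inhibition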
M3R Ca ctr = checks RGS4 inhibitor effects in non-induced HEK293 M3R cells | activity (percent), % at 10 µM | carbachol calcium Fluo-4; submaximal (EC20) carbachol stimulus; buffer wells 0%, carbachol control wells 100% | shares compounds with RGS4 block | actives 20% (n = 1,900); call rule not given here;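 note: RGS4 induction absent so cells express M3R without RGS4; higher means more calcium signal and flags a non-specific hit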
RGS4 inh ctr2 = second RGS4 inhibitor counter-screen in uninduced cells lacking carbachol | shares compounds with RGS4 block | HEK293 M3R/RGS4 non-induced, Fluo-4 calcium, no carbachol; normalised: buffer wells 0%, carbachol wells 100% | calcium response (agonist-mode artifact), % at 10 µM | actives 22% (n = 1,900) | AID 493001;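 active = duplicate-averaged calcium rise in uninduced cells above buffer wells' mean plus 5 SD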
The depositor's hits bear a star. Only some compounds are listed: those with a hit (about 4.5% of all), similar ones and a draw of the others.

COc1ccc(CCNCC(O)Cn2c3ccccc3c3ccccc32)cc1OC (stereo not drawn) was read as PHOSPHO1 inh 7, RGS4 pot inactive, MrgX1 PAM inactive, MrgX1 agonist inactive, MrgX1 antag inactive, RGS4 block 17*, RGS4 inh valid 62%*, M3R Ca ctr inactive and RGS4 inh ctr2 14%*.
Screening O=C(NCc1ccccc1)c1c[nH]c2ccccc2c1=O returned PHOSPHO1 inh 29, RGS4 pot inactive, MrgX1 PAM inactive, MrgX1 agonist inactive, MrgX1 antag inactive and RGS4 block inactive.
Screening O=C(NCc1ccccc1)c1nc2c(nnn2Cc2cccc(Cl)c2)c(=O)[nH]1 returned PHOSPHO1 inh -12, RGS4 pot inactive, MrgX1 PAM inactive, MrgX1 agonist inactive, MrgX1 antag inactive, RGS4 block 4.9*, RGS4 inh valid 22%*, M3R Ca ctr inactive and RGS4 inh ctr2 inactive.
NS(=O)(=O)c1cccc(NC(=O)COC(=O)CC2CC3CCC2C3)c1 (stereo not drawn) was read as PHOSPHO1 inh -15, RGS4 pot inactive, MrgX1 PAM inactive, MrgX1 agonist inactive, MrgX1 antag inactive and RGS4 block inactive.
COc1ccc(O)c(-c2cc(-c3ccccc3[N+](=O)[O-])[nH]n2)c1 was read as PHOSPHO1 inh -9, RGS4 pot inactive, MrgX1 PAM inactive, MrgX1 agonist inactive, MrgX1 antag inactive, RGS4 block 6.4*, RGS4 inh valid 9.5%*, M3R Ca ctr inactive and RGS4 inh ctr2 inactive.
O=S(=O)(/N=C(\Sc1ccccc1)c1ccccc1)c1ccc(Cl)cc1 was read as PHOSPHO1 inh 42, RGS4 pot inactive, MrgX1 PAM inactive, MrgX1 agonist inactive, MrgX1 antag inactive, RGS4 block inactive, M3R Ca ctr inactive and RGS4 inh ctr2 27%*.
Cc1cc(NS(=O)(=O)c2ccc(Nc3nc(-c4ccc(C)c(C)c4)cs3)cc2)no1 was read as PHOSPHO1 inh 21, RGS4 pot inactive, MrgX1 PAM inactive, MrgX1 agonist inactive, MrgX1 antag inactive, RGS4 block inactive, RGS4 inh valid inactive, M3R Ca ctr 34%* and RGS4 inh ctr2 inactive.
`COc1ccc(C(c2c(C)[nH]n(-c3ccccc3)c2=O)c2c(C)[nH]n(-c3ccccc3)c2=O)cc1OC` gave PHOSPHO1 inh -12, RGS4 pot inactive, MrgX1 PAM inactive, MrgX1 agonist inactive, MrgX1 antag inactive, RGS4 block inactive, M3R Ca ctr inactive and RGS4 inh ctr2 inactive.
Screening Cc1nn(C(=O)CNS(=O)(=O)c2ccccc2)c(C)c1Sc1ccc(Cl)cc1 returned PHOSPHO1 inh 4, RGS4 pot inactive, MrgX1 PAM inactive, MrgX1 agonist inactive, MrgX1 antag inactive and RGS4 block inactive.
`O=C(NCCc1nnc2ccc(NCc3ccccc3Cl)nn12)c1ccccc1` gave PHOSPHO1 inh 42, RGS4 pot inactive, MrgX1 PAM inactive, MrgX1 agonist inactive, MrgX1 antag inactive and RGS4 block inactive.
`c1coc(C2=Nc3cccc4cccc(c34)N2)c1` gave PHOSPHO1 inh 20, RGS4 pot inactive, MrgX1 PAM inactive, MrgX1 agonist inactive, MrgX1 antag inactive, RGS4 block 13*, RGS4 inh valid 30%*, M3R Ca ctr inactive and RGS4 inh ctr2 inactive.
`Cc1ccc(NC(=O)C(C)Sc2nnc(C)n2CC2CCCO2)cc1` (stereo not drawn) gave PHOSPHO1 inh 43, RGS4 pot inactive, RGS4 block 4.7*, RGS4 inh valid 5.0%*, M3R Ca ctr inactive and RGS4 inh ctr2 inactive.
`COc1cccc(NC(=O)CSc2nc(O)c(C)c(=O)n2-c2ccc(C)cc2)c1` gave PHOSPHO1 inh 10, RGS4 pot inactive, MrgX1 PAM inactive, MrgX1 agonist inactive, MrgX1 antag inactive and RGS4 block inactive.
CCN(CC)c1ccc(N=Cc2cc(Br)ccc2O)cc1 was read as PHOSPHO1 inh -5, RGS4 pot inactive, MrgX1 PAM inactive, MrgX1 agonist inactive, MrgX1 antag inactive and RGS4 block inactive.
Screening Cc1csc(NC(=O)CSCC(=O)O)c1-c1nc2ccccc2s1 returned PHOSPHO1 inh -14, RGS4 pot inactive, MrgX1 PAM inactive, MrgX1 agonist inactive, MrgX1 antag inactive, RGS4 block 11*, RGS4 inh valid 34%*, M3R Ca ctr 50%* and RGS4 inh ctr2 inactive.
C=CCn1c(=S)sc2c(=O)[nH]cnc21 was read as PHOSPHO1 inh 16, RGS4 pot inactive, MrgX1 PAM inactive, MrgX1 agonist inactive, MrgX1 antag inactive and RGS4 block inactive.
Screening COc1ccccc1NC(=O)Cn1c(C)nc2c(sc(=S)n2Cc2ccco2)c1=O returned PHOSPHO1 inh 16, RGS4 pot inactive, MrgX1 PAM inactive, MrgX1 agonist inactive, MrgX1 antag inactive and RGS4 block inactive.
`C/C(=N\Nc1ccc(C(=O)O)cc1)c1ccc(Br)cc1` gave PHOSPHO1 inh 29, RGS4 pot inactive, MrgX1 PAM inactive, MrgX1 agonist inactive, MrgX1 antag inactive, RGS4 block 4.7*, RGS4 inh valid 20%*, M3R Ca ctr 35%* and RGS4 inh ctr2 inactive.
O=C(Nc1cccc(C(F)(F)F)c1)c1cncs1 was read as PHOSPHO1 inh 18, RGS4 pot inactive, MrgX1 PAM inactive, MrgX1 agonist inactive, MrgX1 antag inactive and RGS4 block inactive.
